CaV13 FRET inh: Primary screen for inhibitors of IQ motif and Ca2+-dependent inactivation inhibitor domain binding in CACNA1D, Förster resonance energy transfer in living cells, …. HEK cells, CFP/YFP FRET ICDI-IQ, plate reader, 10 min; percent FRET-ratio fall versus neutral wells. inhibition, % at 12.3 µM. 340,000 tested, 0.098% active;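 active = mean replicate inhibition of at least 30% and at least 1% of replicates passing that level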
RanGTP-Impb inh: disruptors of Ran-importin-beta complex formation – biochemical, FRET, CFP-Ran, YFP-importin-beta, homogeneous, primary screen; inhibition, % (test concentration not listed); cell-free CFP-Ran/YFP-importin-beta FRET ratio; 300,000 tested, 1.1% active;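 active = more than half of the replicate wells show a fall in the fluorescence ratio signal beyond about 16%, limit read from the data, passing the limit was not always enough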
Runt-CBFb FRET: Runt domain-CBFb interaction inhibition | Q01196+Q13951 | Cerulean-Runt/Venus-CBFb FRET ratio 530/480, 1 h | inhibition, % at 20 µM | 220,000 tested, 0.46% active | AID 1496;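 active = inhibition over about 50% at 20 µM in the single-dose screen, limit read from the data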
Target sequence (Q01196 whole entry, looked up, the tested form may be a part): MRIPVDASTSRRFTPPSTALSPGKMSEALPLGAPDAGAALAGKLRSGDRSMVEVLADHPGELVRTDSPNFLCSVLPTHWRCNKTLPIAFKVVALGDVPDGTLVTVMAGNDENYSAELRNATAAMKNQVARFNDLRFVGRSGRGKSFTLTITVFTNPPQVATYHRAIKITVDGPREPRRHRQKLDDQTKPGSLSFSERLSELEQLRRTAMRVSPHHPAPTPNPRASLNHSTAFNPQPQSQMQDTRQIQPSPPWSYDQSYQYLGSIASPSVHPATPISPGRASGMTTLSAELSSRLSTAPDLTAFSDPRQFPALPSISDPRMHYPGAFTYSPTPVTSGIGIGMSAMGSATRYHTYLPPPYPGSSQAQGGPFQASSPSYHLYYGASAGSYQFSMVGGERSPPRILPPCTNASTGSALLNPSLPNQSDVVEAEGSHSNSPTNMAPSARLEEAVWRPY
Target sequence (Q13951 whole entry, looked up, the tested form may be a part): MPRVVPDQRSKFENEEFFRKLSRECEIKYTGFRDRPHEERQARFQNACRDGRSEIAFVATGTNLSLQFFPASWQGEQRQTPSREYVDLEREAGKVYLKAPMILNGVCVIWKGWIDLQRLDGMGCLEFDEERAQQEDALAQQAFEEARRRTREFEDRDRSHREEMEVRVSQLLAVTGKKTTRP
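Assay system: Cerulean-Runt domain fusion protein, energy donor; Signal: fluorescence energy transfer, 422 nm excitation, 530/480 nm emission; Timing: 1 h compound exposure, room temperature; Control set: unlabeled CBFb; Medium: Tris buffer pH 7.5 with salts and BSA; Compound: single test concentration of 20 µM, 1% DMSO final; Probe or stimulus: Venus-CBFb 100 nM.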
Runt-SMMHC FRET: Runt domain-CBFb-SMMHC interaction inhibition; Cerulean-Runt/Venus-CBFb-SMMHC FRET ratio 530/480, 1 h; 220,000 tested, 0.74% active; AID 1434; inhibition, % at 20 µM;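 active = mean inhibition across duplicate retests at 20 µM reaching about 50%, limit read from the data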;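 also: inhibitors lower the FRET ratio by blocking Runt binding to CBFb-SMMHC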
Numbers stand for hits. An excerpt weighted towards active compounds, which were near 1.2% of everything screened.

Screening CCCN1CCC2(CC1)C(C#N)=C(N)Oc1c2sc2nc(C)cc(C)c12 returned CaV13 FRET inh inactive, RanGTP-Impb inh 25.8, Runt-CBFb FRET inactive and Runt-SMMHC FRET inactive.
For O=C(c1ccco1)[C@@H]1[C@@H]2C(=O)N(c3ccc(F)cc3)C(=O)[C@@H]2C2c3ccccc3C=CN21 (some centres undefined) the results were CaV13 FRET inh inactive, RanGTP-Impb inh 45.3, Runt-CBFb FRET inactive and Runt-SMMHC FRET inactive.
Screening COc1ccc(-n2c3nc4ccccc4nc3c3c(=N)oc(C)nc32)cc1 returned CaV13 FRET inh inactive, RanGTP-Impb inh inactive, Runt-CBFb FRET 66 and Runt-SMMHC FRET 129.
For CC(C)C[C@H](NC(=O)c1ccccn1)C(=O)N1CCC[C@H]1C(=O)NCc1ccccc1 the results were CaV13 FRET inh inactive.
For Nc1[nH]c(C(=O)c2ccccc2)c(-c2ccccc2C(F)(F)F)c1C(=O)c1cccs1 the results were CaV13 FRET inh inactive.
COCCn1c(=NC(=O)c2ccc3c(c2)OCO3)c(C#N)cc2c(=O)n3cccc(C)c3nc21 was read as RanGTP-Impb inh 43.0, Runt-CBFb FRET 105.2 and Runt-SMMHC FRET 118.2.
CC(C)Cc1nnc(NC(=O)Cc2cccs2)s1 was read as CaV13 FRET inh inactive, RanGTP-Impb inh 25.5, Runt-CBFb FRET inactive and Runt-SMMHC FRET inactive.
For CCOC(=O)c1c(NC(=O)CN2CCCCC2)sc2c1CCN(C(=O)OCC)C2 the results were CaV13 FRET inh inactive, RanGTP-Impb inh inactive, Runt-CBFb FRET inactive and Runt-SMMHC FRET inactive.
Screening Cc1cccc(NC(=O)c2ccc(COc3cccc4ccccc34)o2)n1 returned CaV13 FRET inh inactive, RanGTP-Impb inh inactive, Runt-CBFb FRET inactive and Runt-SMMHC FRET inactive.
`COc1ccccc1-n1cnc2cc(NCc3ccccc3O)ccc21` gave CaV13 FRET inh inactive, RanGTP-Impb inh 41.6, Runt-CBFb FRET inactive and Runt-SMMHC FRET inactive.
For Cn1cccc1/C=C(/C#N)C(N)=S the results were CaV13 FRET inh inactive, RanGTP-Impb inh inactive, Runt-CBFb FRET inactive and Runt-SMMHC FRET inactive.
`COC(=O)/C(C#N)=C/c1c(Oc2cccc(C)c2)nc2ccccn2c1=O` gave CaV13 FRET inh inactive, RanGTP-Impb inh inactive, Runt-CBFb FRET inactive and Runt-SMMHC FRET inactive.
Cc1cccc2cc(C#N)c(NCCNC(=O)NC3CCCCC3)nc12 was read as CaV13 FRET inh inactive, RanGTP-Impb inh inactive, Runt-CBFb FRET 54.9 and Runt-SMMHC FRET 75.1.
Cc1ccc(S(=O)(=O)c2c(N)n(NC(=O)C3CC3)c3nc4ccccc4nc23)cc1 was read as RanGTP-Impb inh inactive, Runt-CBFb FRET inactive and Runt-SMMHC FRET 75.5.
O=C(Nc1ccccc1)c1ccc2ccccc2n1 was read as CaV13 FRET inh inactive, RanGTP-Impb inh inactive, Runt-CBFb FRET inactive and Runt-SMMHC FRET inactive.
Cc1cccc2cc(COC(=O)c3ccccn3)c(=O)[nH]c12 was read as CaV13 FRET inh inactive, RanGTP-Impb inh inactive, Runt-CBFb FRET inactive and Runt-SMMHC FRET inactive.
For COC(=O)c1ccc(Oc2c(C(F)(F)F)oc3c(CN4CCN(C)CC4)c(O)ccc3c2=O)cc1 the results were RanGTP-Impb inh 39.2, Runt-CBFb FRET inactive and Runt-SMMHC FRET inactive.
Screening N#Cc1c2c(c(NCc3ccco3)n3c1nc1ccccc13)CCC2 returned RanGTP-Impb inh inactive and Runt-CBFb FRET inactive.
COc1ccc(CCNC(=S)Nc2cccc(C)c2C)cc1 was read as RanGTP-Impb inh 27.3, Runt-CBFb FRET inactive and Runt-SMMHC FRET inactive.
CC1(C(=O)Nc2ccc(Cl)c(Cl)c2)CCN1CCc1ccccc1 (centres undefined) was read as CaV13 FRET inh inactive.
`Cc1ccc(-c2ccc(/C=N\NC(=O)c3cc4c(ccc5ccccc54)o3)o2)cc1[N+](=O)[O-]` gave RanGTP-Impb inh inactive, Runt-CBFb FRET inactive and Runt-SMMHC FRET inactive.
For CC1CC1c1ccc(/C=C(\C#N)C(=O)Nc2cc(Cl)ccc2Cl)o1 (centres undefined) the results were CaV13 FRET inh inactive, RanGTP-Impb inh 23.8, Runt-CBFb FRET inactive and Runt-SMMHC FRET inactive.
`Cc1ccc(/C=C2\Oc3cc(OCC(=O)NN)ccc3C2=O)o1` gave CaV13 FRET inh inactive and RanGTP-Impb inh 54.
`Cc1occc1-c1nnc(SCC(=O)N(C)c2ccccc2)n1C` gave CaV13 FRET inh inactive and RanGTP-Impb inh 26.3.
Screening COc1ccc(S(=O)(=O)NCCc2cn3nc(C)c(C)nc3n2)cc1F returned CaV13 FRET inh inactive and RanGTP-Impb inh 17.4.
CN1/C(=C\C(=S)NC(=O)c2cccc(Br)c2)C(C)(C)c2ccccc21 was read as CaV13 FRET inh inactive, RanGTP-Impb inh inactive, Runt-CBFb FRET inactive and Runt-SMMHC FRET inactive.
Screening Cc1sc(NC(=O)C2CCCCC2)c(C#N)c1-c1ccccc1 returned CaV13 FRET inh inactive, RanGTP-Impb inh inactive, Runt-CBFb FRET inactive and Runt-SMMHC FRET inactive.
`Cc1cccc2cc(C#N)c(NCCNS(=O)(=O)c3ccc4c(c3)OCCO4)nc12` gave CaV13 FRET inh inactive, RanGTP-Impb inh inconclusive, Runt-CBFb FRET inactive and Runt-SMMHC FRET 76.0.
COc1c(Br)cc2c(C)c(C(=O)O)oc2c1Br was read as CaV13 FRET inh inactive, RanGTP-Impb inh inactive, Runt-CBFb FRET inactive and Runt-SMMHC FRET inactive.
COc1cccc(-c2nc(-c3ccc4c(c3)-c3ccccc3S4(=O)=O)c(-c3ccccc3)[nH]2)c1OC was read as CaV13 FRET inh inactive, RanGTP-Impb inh 15 and Runt-CBFb FRET inactive.
Cc1cc(N2C(=O)C(O)=C(C(=O)c3cc4ccccc4o3)C2c2ccc(Cl)cc2)no1 (centres undefined) was read as CaV13 FRET inh inactive and RanGTP-Impb inh inactive.
Screening CCOC(=O)N(C)[C@H]1C[C@H]2c3[nH]c4ccccc4c3CCN2C(=O)[C@H]1[C@H](C)O returned CaV13 FRET inh inactive.
For CCOC(=O)CNc1c(-c2ccc(F)cc2)nc2cnccn12 the results were CaV13 FRET inh inactive, RanGTP-Impb inh inactive, Runt-CBFb FRET inactive and Runt-SMMHC FRET inactive.
Screening COc1cc2c(cc1OC)CN(Cc1ccc(C)cc1)CC2 returned CaV13 FRET inh inactive and RanGTP-Impb inh inconclusive.
For Cc1cc2c(cc1C)-n1nnnc1C(N(C)CCc1ccccc1)C(=O)N2 (centres undefined) the results were CaV13 FRET inh inactive.
Screening COc1cc(/C=C(/C#N)c2nc3ccccc3[nH]2)ccc1OCc1ccc(C(=O)O)o1 returned CaV13 FRET inh inactive, RanGTP-Impb inh inactive, Runt-CBFb FRET inactive and Runt-SMMHC FRET 62.6.
For O=C(O)c1ccc(N/N=C/c2ccc(-c3cc(Cl)ccc3Cl)o2)cc1 the results were CaV13 FRET inh inactive, RanGTP-Impb inh 83.3, Runt-CBFb FRET 69.8 and Runt-SMMHC FRET 80.3.
CC(=O)Nc1ccc(S(=O)(=O)N2CCC(C(=O)NCc3cccnc3)CC2)cc1 was read as CaV13 FRET inh inactive and RanGTP-Impb inh inactive.
Screening Cc1cc(=O)oc2c(CN(CC(C)C)CC(C)C)c(O)ccc12 returned CaV13 FRET inh inactive, RanGTP-Impb inh inactive, Runt-CBFb FRET inactive and Runt-SMMHC FRET 77.
COc1ccccc1Oc1ccc(Oc2ccccc2OC)cc1 was read as CaV13 FRET inh inactive, RanGTP-Impb inh inactive, Runt-CBFb FRET inactive and Runt-SMMHC FRET inactive.
Screening CCOC(=O)c1oc2ccccc2c1COC(=O)CNC(=O)c1ccc(C)cc1 returned RanGTP-Impb inh inactive.
For Cc1ccc(CNS(=O)(=O)c2c(C)[nH]c(=O)[nH]c2=O)cc1 the results were CaV13 FRET inh inactive and RanGTP-Impb inh inactive.
`COc1cc(C(=O)NCCC2=CCCCC2)ccc1OC1CCN(C(C)=O)CC1` gave CaV13 FRET inh inactive and RanGTP-Impb inh inactive.
`COc1cccc(-n2c(=O)n(Cc3ccccc3)c(=O)c3[nH]cnc32)c1` gave CaV13 FRET inh inactive, RanGTP-Impb inh inactive, Runt-CBFb FRET inactive and Runt-SMMHC FRET inactive.

Source: PubChem (several laboratories)
